From ChEMBL document CHEMBL1124187, “Nucleosides. 150. Synthesis and some biological properties of 5-monofluoromethyl, 5-difluoromethyl, and 5-trifluoromethyl derivatives of 2'-deoxyuridine and 2'-deoxy-2'-fluoro-beta-D-arabinofuranosyluracil” (1988)

Experiments:
HL-60 [1] = experiment: Growth inhibition against HL-60 after 48 hours incubation period; format: functional; conditions: Homo sapiens, HL-60, 48 h; read-out: ID50 (the source's name)
How it was run: (§1)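 HL-60 cell growth inhibition; ID50 derived from six concentrations of each nucleoside using the median-effect equation and plot.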

HL-60 [2] = experiment: Growth inhibition against HL-60 after 72 hours incubation period; format: functional; conditions: Homo sapiens, HL-60, 72 h; read-out: ID50 (the source's name); how it was run: as §1
Human alphaherpesvirus 2 = experiment: Effective dose required for antiherpes activity against HSV-2(G) strain; format: functional; conditions: read-out: ED50 (the source's name)
Human alphaherpesvirus 1 = experiment: Effective dose required for antiherpes activity against HSV-1(F) strain; format: functional; conditions: read-out: ED50 (the source's name)
Homo sapiens = species on record: Homo sapiens; experiment: Growth inhibition against HL-60 after 24 hr incubation period; format: functional; how it was run: as §1
HL-60 [3] = experiment: Growth inhibition against HL-60 after 24 hours incubation period; format: functional; conditions: Homo sapiens, HL-60, 24 h; read-out: ID50 (the source's name); how it was run: as §1
[4] = target: Thymidylate synthase (Mus musculus) (UniProt P07607); experiment: The compound was tested for inhibition of thymidylate synthase (TS) in L1210 cells; format: cell-based
Sequence of Thymidylate synthase (Mus musculus) (P07607 whole entry, looked up): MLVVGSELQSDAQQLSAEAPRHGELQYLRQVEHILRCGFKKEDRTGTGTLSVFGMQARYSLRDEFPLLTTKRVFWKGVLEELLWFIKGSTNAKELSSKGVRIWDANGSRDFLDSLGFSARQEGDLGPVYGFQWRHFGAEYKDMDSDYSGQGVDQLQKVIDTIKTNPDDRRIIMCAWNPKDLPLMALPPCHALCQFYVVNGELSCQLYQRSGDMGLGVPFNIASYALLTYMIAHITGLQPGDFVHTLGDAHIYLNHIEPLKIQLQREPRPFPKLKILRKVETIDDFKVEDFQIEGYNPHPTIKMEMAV
How it was run: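 In situ thymidylate synthase activity in intact L1210 cells, measured as tritium released from [5-3H]UDR. Reported as ID50.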

HL-60 [5] = experiment: The compound was tested for [3H]TdR incorporation into DNA in HL-60 cells; format: functional; conditions: Homo sapiens, HL-60, 30 min; read-out: ID50 (the source's name)
How it was run: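 HL-60 cells labelled with [methyl-3H]TDR (1 µCi, 0.02 µM) for 30 min, then label incorporated into DNA measured. ID50 derived from six nucleoside concentrations using the median-effect equation and plot.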

Row | Compound | IC50 (HL-60 [1]) [µM] | IC50 (HL-60 [2]) [µM] | EC50 (Human alphaherpesvirus 2) [µM] | EC50 (Human alphaherpesvirus 1) [µM] | ID50 (Homo sapiens) [µM] | IC50 (HL-60 [3]) [µM] | ID50 [4] [µM] | IC50 (HL-60 [5]) [µM]
1 | CC(=O)OC[C@H]1O[C@@H](n2cc(C(F)F)c(=O)[nH]c2=O)[C@@H](F)[C@@H]1OC(C)=O | 83 | 40 | 2.16 | 0.71 | 257 | – | – | –
2 | CC(=O)OC[C@H]1O[C@@H](n2cc(CF)c(=O)[nH]c2=O)[C@@H](F)[C@@H]1OC(C)=O | 500 | 312 | 5.19 | 2.43 | – | 860 | – | –
3 | O=c1[nH]c(=O)n([C@H]2C[C@H](O)[C@@H](CO)O2)cc1CO | – | – | – | – | – | – | > 1000 | –
4 | CC(=O)OC[C@H]1O[C@@H](n2cc(C(F)F)c(=O)[nH]c2=O)C[C@@H]1OC(C)=O | 14 | 14 | 25.1 | 17 | – | 83 | – | –
5 | O=c1[nH]c(=O)n([C@@H]2O[C@H](CO)[C@@H](O)[C@@H]2F)cc1CO | 1160 | 1920 | 5.5 | 2 | – | > 5000 | > 1000 | –
6 | O=c1[nH]c(=O)n([C@H]2C[C@H](O)[C@@H](CO)O2)cc1C(F)F | 1.25 | 0.12 | 1.17 | 0.8 | – | 4 | 0.063 | 5.1
7 | CC(=O)OC[C@H]1O[C@@H](n2cc(C(F)(F)F)c(=O)[nH]c2=O)C[C@@H]1OC(C)=O | 19 | 8.5 | 16.3 | 4.7 | – | 501 | – | –
8 | O=c1[nH]c(=O)n([C@@H]2O[C@H](CO)[C@@H](O)[C@@H]2F)cc1C(F)F | 12 | 6.6 | 1.04 | 0.34 | – | 97 | 56 | > 1000
9 | Cc1cn([C@H]2C[C@H](O)[C@@H](CO)O2)c(=O)[nH]c1=O [DOXRIBTIMINE] | 461 | 336 | > 1000 | > 1000 | – | 901 | 75 | 0.61
10 | O=c1[nH]c(=O)n([C@@H]2O[C@H](CO)[C@@H](O)[C@@H]2F)cc1CF | 202 | 119 | 0.8 | 0.68 | – | 995 | > 1000 | 189
11 | CC(=O)OC[C@H]1O[C@@H](n2cc(CF)c(=O)[nH]c2=O)C[C@@H]1OC(C)=O | 976 | 324 | > 100 | > 100 | – | 3470 | – | –
12 | O=Cc1cn([C@@H]2O[C@H](CO)[C@@H](O)[C@@H]2F)c(=O)[nH]c1=O | – | – | – | – | – | – | > 1000 | –
13 | CC(=O)OC[C@H]1O[C@@H](n2cc(C)c(=O)[nH]c2=O)[C@@H](F)[C@@H]1OC(C)=O | 209 | 119 | 1.23 | 0.44 | – | > 1000 | – | –
14 | CC(=O)OC[C@H]1O[C@@H](n2cc(C(F)(F)F)c(=O)[nH]c2=O)[C@@H](F)[C@@H]1OC(C)=O | 62 | 65 | 1.3 | 1.3 | – | 54 | – | –
15 | Cc1cn([C@@H]2O[C@H](CO)[C@@H](O)[C@@H]2F)c(=O)[nH]c1=O [5-METHYL-2'-FLUOROARAURACIL] | 51 | 25 | 0.07 | 0.07 | – | 136 | > 1000 | 20
16 | O=c1[nH]c(=O)n([C@@H]2O[C@H](CO)[C@@H](O)[C@@H]2F)cc1C(F)(F)F | 29 | 17 | 1.7 | 0.83 | – | 304 | 14 | > 1000
17 | O=c1[nH]c(=O)n([C@H]2C[C@H](O)[C@@H](CO)O2)cc1C(F)(F)F [TRIFLURIDINE] | 1.7 | 0.14 | 1.88 | 0.77 | – | 1.5 | 0.035 | 14
18 | O=c1[nH]c(=O)n([C@H]2C[C@H](O)[C@@H](CO)O2)cc1CF | > 1000 | > 1000 | > 100 | > 100 | – | 178 | 11 | 18.6
